Calls of active or inactive are those of the source. Unless noted, no rule for the calls is given here.

For experiment [1], the target named is Pantothenate synthetase (Mycobacterium tuberculosis (strain ATCC 25618 / H37Rv)) (UniProt P9WIL5). The experiment can be described thus: Coupled enzyme confirmation of inhibitors against recombinant Mtb PanC (AID 375).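 Also: 0% = full reaction with vehicle and 100% = no enzyme background.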 Particulars: coupled enzyme assay; at 10 µM, stronger effect = higher value.
Experiment [2] in a line: Her2 expression decrease, cell viability multiplex – SKBR3 breast tumor cells, AlphaScreen, ATP viability, primary screen (AID 461;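 active = Her2 level under about 52% in both replicate screens, with viability over 70% of control, limit read from the data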;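 as to Her2 level: lower value means less Her2 protein in the cells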;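 as to viability: percent of carrier control wells set as 100% viability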). Particulars: SKBR3 Her2 protein level, 18-24 h, measured here: SKBR3 viability, ATP luminescence, at 10 µM. On the technique in general: Bead proximity is the source of the signal in Alpha formats.
Experiment [3] addresses Receptor tyrosine-protein kinase erbB-2 (Homo sapiens) (UniProt P04626). The description is as above. As to conditions: 18-24 h, at 10 µM, stronger effect = lower value.
A short description of experiment [4]: reduced viability of SK-BR-3 breast cancer cells – cell-based, 24 h, human, pilot screen (AID 572;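 active = viability at or below 10% of carrier control in both of two separate runs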;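 also: compound exposure lasted between 18 and 24 h rather than exactly 24 h; 100% = carrier-treated control wells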). Particulars: SK-BR-3 viability, CellTiter-Glo luminescence, at 10 µM, stronger effect = lower value.
A short description of experiment [5]: HUVEC growth inhibition – cell-based, human, primary screen (AID 575;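 active = viability at or below 30% in both replicate assays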;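 also: 100% = median of untreated cell wells with 0.1% DMSO on each plate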). Particulars: HUVEC proliferation, CellTiter-Glo luminescence, 72 h; at 10 µM; stronger effect = lower value. A digest of the protocol:
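system = HUVEC primary cells | amount = 1250 cells/well | buffer or medium = supplemented EBM, 2% fetal bovine serum | dosing = single-point 10 µM, DMSO 0.1% final | times = 72 h compound incubation | detection = CTG luminescence | read-out = % viability relative to median vehicle-well signal on each plate | control set = vehicle and MePR control wells | format = collagen-coated 384-well format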
Background: In ATP-based viability assays light output follows the ATP content of the culture.

Experiment [6] can be described thus: H69AR cell proliferation blockers – human, duplicate replicates, primary screen (AID 580;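 active = viability at or under a set limit in both replicates, limit being median viability minus 3 SD, cut at about 48% in these data, passing the limit was not always enough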;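 also: 100% = mean luminescence of untreated wells and 0% = no signal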). As to conditions: H69AR lung tumor cells viability, ATP luminescence, 72 h; at 10 µM; stronger effect = lower value.
Experiment [7] in a line: MRP1 drug-resistance reversers in H69AR cells – cell-based, doxorubicin co-treatment, pilot screen (AID 601;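 active = viability loss from added drug above about 55%, and viability with drug at most 40%, in both replicates, limit read from the data, passing the limit was not always enough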). Particulars: CellTiter-Glo, 72 h, at 10 µM.

Pantothenate synthetase (Mycobacterium tuberculosis (strain ATCC 25618 / H37Rv)), sequence (P9WIL5 whole entry, looked up): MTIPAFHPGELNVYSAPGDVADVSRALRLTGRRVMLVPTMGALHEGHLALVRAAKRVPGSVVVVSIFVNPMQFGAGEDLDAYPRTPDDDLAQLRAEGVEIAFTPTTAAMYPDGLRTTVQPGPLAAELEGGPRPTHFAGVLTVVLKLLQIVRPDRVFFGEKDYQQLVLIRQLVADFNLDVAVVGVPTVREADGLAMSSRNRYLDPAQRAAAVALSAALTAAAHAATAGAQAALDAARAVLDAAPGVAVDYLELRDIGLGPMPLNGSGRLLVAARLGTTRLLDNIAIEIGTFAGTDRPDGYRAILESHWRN
Receptor tyrosine-protein kinase erbB-2 (Homo sapiens), sequence (P04626 whole entry, looked up): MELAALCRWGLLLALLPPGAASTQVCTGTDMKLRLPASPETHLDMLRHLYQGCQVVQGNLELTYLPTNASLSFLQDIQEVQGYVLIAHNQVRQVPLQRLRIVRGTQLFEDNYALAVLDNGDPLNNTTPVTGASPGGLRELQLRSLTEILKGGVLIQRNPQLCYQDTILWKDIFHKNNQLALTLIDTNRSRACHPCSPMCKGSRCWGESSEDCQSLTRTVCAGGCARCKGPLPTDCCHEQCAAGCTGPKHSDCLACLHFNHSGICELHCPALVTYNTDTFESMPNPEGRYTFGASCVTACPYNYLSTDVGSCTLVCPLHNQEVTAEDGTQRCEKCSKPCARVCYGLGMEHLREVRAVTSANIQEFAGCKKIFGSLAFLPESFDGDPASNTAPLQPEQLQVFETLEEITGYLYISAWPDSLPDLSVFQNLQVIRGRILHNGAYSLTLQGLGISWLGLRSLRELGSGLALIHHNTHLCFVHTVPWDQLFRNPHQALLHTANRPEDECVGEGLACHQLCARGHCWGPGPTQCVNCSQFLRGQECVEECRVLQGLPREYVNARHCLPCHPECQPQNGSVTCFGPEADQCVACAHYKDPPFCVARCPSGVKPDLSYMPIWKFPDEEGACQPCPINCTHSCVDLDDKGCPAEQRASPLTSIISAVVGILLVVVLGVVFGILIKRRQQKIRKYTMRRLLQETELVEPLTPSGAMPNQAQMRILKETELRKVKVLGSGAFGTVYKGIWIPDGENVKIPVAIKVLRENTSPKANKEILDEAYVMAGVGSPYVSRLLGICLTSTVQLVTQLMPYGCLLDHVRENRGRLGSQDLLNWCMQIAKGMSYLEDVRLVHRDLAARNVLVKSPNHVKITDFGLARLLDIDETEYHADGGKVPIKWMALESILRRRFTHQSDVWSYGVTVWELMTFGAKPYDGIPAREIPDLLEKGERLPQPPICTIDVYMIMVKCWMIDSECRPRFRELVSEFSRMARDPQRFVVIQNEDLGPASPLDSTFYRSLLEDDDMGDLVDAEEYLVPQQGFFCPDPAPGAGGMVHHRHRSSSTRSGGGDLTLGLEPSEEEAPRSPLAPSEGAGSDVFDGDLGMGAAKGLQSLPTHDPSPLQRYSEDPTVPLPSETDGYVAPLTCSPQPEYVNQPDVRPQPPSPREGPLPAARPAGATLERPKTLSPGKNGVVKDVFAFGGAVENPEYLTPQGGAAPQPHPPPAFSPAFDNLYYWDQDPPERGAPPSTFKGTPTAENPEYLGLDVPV

Regarding `COC(=O)[C@@H](NC(=O)NCc1ccccc1Cl)C(C)C`, the inhibition in experiment [1] was 0% (inactive).
With `COC(=O)c1ccc(CSc2nc3ccccc3s2)o1`, in experiment [1], the inhibition is 0% (inactive).
On the same count and under the same terms, as for `COc1ccc(N2CCN(c3nc4c(c(=O)[nH]c(=O)n4C)n3CCCc3ccccc3)CC2)cc1`, the figure is 13% (inactive); as for `Cc1ccccc1C(OCCN(C)C)c1ccccc1` (configuration not stated), 0% (inactive); as for `COc1ccc(S(=O)(=O)N(C)c2ccc(C(=O)N3CCOCC3)cc2)cc1`, 0% (inactive).
The same measure, in the same setting: in the case of `CC(=O)N(C)C1(c2nnnn2CCOC(=O)Nc2cccc3ccccc23)CCCC1` it was 0% (inactive); in that of `O=C(c1ccc2nc(N3CCCCC3)sc2c1)N1CCN(c2ccccn2)CC1`, 0% (inactive); in that of `CC(C)OC(=O)CSc1nnc(-c2ccc(C(C)(C)C)cc2)n1N`, 0% (inactive).
The same measure, in the same setting: as for `COc1ccc(OCC(=O)N2CC3(C)CC2CC(C)(C)C3)cc1` (configuration not stated), the figure is 0% (inactive); as for `CN(C)CCOC(c1ccccc1)c1ccccc1`, 0% (inactive); as for `COCCn1c(CN2CCN(c3cccc(Cl)c3)CC2)nc2c1c(=O)n(C)c(=O)n2C`, 0% (inactive).
Regarding `CCCc1nc(NCc2ccncc2)c2nnn(Cc3ccccc3F)c2n1`, the inhibition in experiment [1] was 0% (inactive).
On the same count and under the same terms, in the case of `O=C1c2ccccc2NC(c2ccco2)N1O` (configuration not stated) it was 5% (inactive); in that of `Cn1c(NC(=O)c2ccccc2NC(=O)C(C)(C)C)nc2ccccc21`, 0% (inactive); in that of `O=C(Nc1cccc(C(F)(F)F)c1)c1ccco1`, 0% (inactive).
As for `Cc1nnc(NC(=O)CSc2cn(CCNC(=O)c3ccccc3)c3ccccc23)s1`, in experiment [1], the inhibition was 0% (inactive).
Still for that read-out and setting: in the case of `CCOC(=O)c1ccccc1NC(=O)COC(=O)C1=COCCO1` it was 0% (inactive); in that of `Nc1nc2sc3c(c2c(=O)s1)CCCC3`, 0% (inactive); in that of `N#Cc1ccccc1Cn1c(=O)n(Cc2ccc(C(=O)NCc3ccco3)cc2)c(=O)c2ccccc21`, 0% (inactive).
With `CCC(=O)Nc1cc(C(=O)NCC2CCCN2CC)c(OC)cc1N(C)C` (configuration not stated), the inhibition in experiment [1] is 0% (inactive).
The same measure, in the same setting: in the case of `COC(=O)C1(C#N)C(c2ccccc2)C1(C(=O)OC)C(=O)OC` (configuration not stated) it was 0% (inactive).
Still for that read-out and setting: as for `COC(=O)c1[nH]c2c(c1C)C(=O)CC(c1cc(OC)ccc1OC)C2` (configuration not stated), the figure is 0% (inactive).
Regarding `COC(=O)CCC(=O)Nc1cccc(Br)c1`, the inhibition in experiment [1] is 0% (inactive).
The same measure, in the same setting: in the case of `Cc1ccccc1NC(=O)NCCCN1CCN(C2CCCCC2)CC1` it was 0% (inactive); in that of `O=S(=O)(NCc1ccccc1)c1ccc2c(c1)OCCO2`, 0% (inactive).
Still for that read-out and setting: as for `CCNC(=O)C1CC(=O)N(Cc2ccc3c(c2)OCO3)C(=Nc2ccc(F)cc2)S1` (configuration not stated), the figure is 0% (inactive); as for `Cc1cc(=O)n(C)c(=O)n1CCCCCN1CCCC1`, 0% (inactive).
On the same count and under the same terms, as for `O=C(O)CCCCCNc1nc(=S)[nH]c2ccccc12`, the figure is 0% (inactive); as for `CCOc1ccccc1NC(=O)CSc1nnc(Cc2cccn2C)n1-c1ccc(F)cc1`, 5% (inactive); as for `Cc1ccc2nc(-c3ccccn3)cc(C(=O)N3CCN(c4ncccn4)CC3)c2c1`, 3% (inactive).
Regarding `COc1ccc(OCCSc2nc3ccccc3n2CC(=O)O)cc1`, the inhibition in experiment [1] is 2% (inactive).
Still for that read-out and setting: as for `Cc1ccc(S(=O)(=O)N2CCCC(c3nnc4n3-c3ccccc3SC4)C2)cc1` (configuration not stated), the figure is 9% (inactive); as for `c1ccc(-c2cnc(CSc3ncnc4sccc34)o2)cc1`, 0% (inactive); as for `CCn1cc(SCC(=O)NCC2CCCO2)c2ccccc21` (configuration not stated), 0% (inactive).
Still for that read-out and setting: as for `COc1ccc(-c2nnc(SCC(=O)NC(=O)NCc3ccco3)o2)cc1`, the figure is 0% (inactive); as for `O=C1OC(N2CCN(c3ccccn3)CC2)c2ccccc21` (configuration not stated), 0% (inactive).
On the same count and under the same terms, as for `O=C(OCC#CCSc1nnc(-c2ccccc2)o1)c1cccs1`, the figure is 0% (inactive).
With `O=C(Nc1ccc2c(c1)OCO2)c1nn(-c2ccccc2)c(=O)c2ccccc12`, the inhibition in experiment [1] was 3% (inactive).
The same measure, in the same setting: as for `CC(c1ccccc1)n1cnc2ccccc21` (configuration not stated), the figure is 0% (inactive).
Still for that read-out and setting: in the case of `COc1cccc(OCC(O)CN2CCN(CCO)CC2)c1` (configuration not stated) it was 0% (inactive).
The same measure, in the same setting: in the case of `CCn1c(SCC(=O)N2CCCc3ccccc32)nnc1-c1cccs1` it was 0% (inactive); in that of `Cc1csc(NC(=O)c2cccs2)n1`, 0% (inactive).
`N#Cc1cnc(SCC(=O)Nc2ccccc2C(F)(F)F)nc1N`: the inhibition in experiment [1] was 4% (inactive).
Still for that read-out and setting: in the case of `CC(=O)NC(Cc1ccccc1)C(=O)NC1CCN(C(=O)c2cnccn2)CC1` (configuration not stated) it was 0% (inactive); in that of `CCOC(=O)c1cc2c(=O)n3cccc(C)c3nc2n(CCc2ccccc2)c1=N`, 0% (inactive); in that of `COc1ccc(C)cc1NS(=O)(=O)c1ccc(NS(=O)(=O)c2ccc(NC(C)=O)cc2)cc1`, 1% (inactive).
The same measure, in the same setting: in the case of `COc1cccc(OC)c1C(=O)Nc1ccccc1N1CCCC1` it was 2% (inactive); in that of `COc1ccc(S(=O)(=O)CCC(=O)O)cc1`, 6% (inactive).
The same measure, in the same setting: as for `CC1=Nn2c(nnc2-c2cc(-c3ccccc3)n[nH]2)SC1`, the figure is 0% (inactive); as for `O=S(=O)(c1ccc(Br)s1)N1CCCCC1`, 0% (inactive).
Turning to `Cc1c(C)n(C)c2ccc(C(=O)NCc3cccs3)cc12`, in experiment [1], the inhibition was 0% (inactive).
The same measure, in the same setting: in the case of `Cc1ccc(SCC(=O)NCCN2C(=O)CSC2=O)c(C)c1` it was 0% (inactive); in that of `CCCCCn1c2nc3ccccc3nc2c2c(=O)n(CC(C)C)cnc21`, 7% (inactive); in that of `COc1ccc(N(CC(=O)Nc2cc(C)ccc2C)S(=O)(=O)c2c(C)nn(C)c2C)cc1`, 0% (inactive).
On the same count and under the same terms, in the case of `Cc1ccc(NC(=O)c2oc3ccc(S(=O)(=O)N4CCOCC4)cc3c2C)cc1C` it was 3% (inactive); in that of `O=C(CN1C(=O)CCS(=O)(=O)c2ccccc21)NCc1ccc(F)cc1`, 3% (inactive); in that of `CCN(CC)C(=O)C1CCC(CNS(=O)(=O)c2cccc3cccnc23)CC1` (configuration not stated), 0% (inactive).
Still for that read-out and setting: in the case of `CCOc1ccccc1NC(=O)C1CCCN1C(=O)OCc1ccccc1` (configuration not stated) it was 0% (inactive); in that of `COC(=O)Cn1c(CCS(=O)(=O)c2ccc(C)cc2)nc2ccccc21`, 1% (inactive); in that of `CN(C=C1C(=O)CC(C)(C)CC1=O)CCN1CCNCC1`, 1% (inactive).
Regarding `O=C(O)COc1cccc(NC(=O)C2CCCO2)c1` (configuration not stated), in experiment [1], the inhibition was 0% (inactive).
As for `COc1ccc(C2C(C(=O)c3sc(C)nc3C)=C(O)C(=O)N2CCN(C)C)cc1` (configuration not stated), the inhibition in experiment [1] was 9% (inactive).
Still for that read-out and setting: in the case of `Cc1cccc(N2CN=c3s/c(=C\c4ccncc4)c(=O)n3C2)c1` it was 6% (inactive); in that of `COc1ccc(NC(=O)N2CCC(O)(c3cccnc3)CC2)c(OC)c1`, 3% (inactive).
Consider `CCCN1C=CC(=C2C(=O)c3ccccc3C2=O)C=C1`, for which, in experiment [1], the inhibition is 0% (inactive).
Turning to `CCCCn1c(CNC(=O)CCC)nc2ccccc21`, the inhibition in experiment [1] is 4% (inactive).
The same measure, in the same setting: as for `O=C(CSCc1cnn(-c2ccccc2)c1-n1cccc1)NCC1CCCO1` (configuration not stated), the figure is 4% (inactive); as for `CCOc1cccc(Oc2ccc(C(F)(F)F)cn2)c1`, 0% (inactive); as for `NC(=O)COC(=O)CNC(=O)c1ccc(Cl)cc1`, 0% (inactive).
In the case of `O=C(NC(C(=O)c1ccccc1)n1ccc(=O)[nH]c1=O)c1ccccc1` (configuration not stated), the inhibition in experiment [1] was 0% (inactive).
Turning to `COc1cc(CN(C)CC(=O)c2[nH]c(C)c(C(C)=O)c2C)ccc1OC(F)F`, the inhibition in experiment [1] was 0% (inactive).
In the case of `CCC(COC(=O)c1cc(OC)c(OC)c(OC)c1)(c1ccccc1)N(C)C` (configuration not stated), in experiment [1], the inhibition is 2% (inactive). Besides, the viability in experiment [2] is 87.5%; in experiment [4], 87.5% (inactive); in experiment [5] it was 104% (inactive); in experiment [6], 87.6% (inactive); in experiment [7] (H69AR cells + 2 uM doxorubicin, measured here: viability with 2 uM doxorubicin, stronger effect = lower value), 75.7%; in experiment [7] (H69AR cells, compound alone cytotoxicity), 87.6%. Also, the Her2 level in experiment [3] was 107% (inactive). Moreover, in experiment [7] (H69AR cells + 2 uM doxorubicin, stronger effect = higher value), the differential viability (reversal) was 11.9% (inactive).
Consider `COc1ccc(C2CC(c3cccs3)n3nc(N)nc3N2)cc1` (configuration not stated), for which, in experiment [1], the inhibition is 0% (inactive).
Still for that read-out and setting: as for `Cc1nnc(C)c2c(C)n(Cc3ccc4c(c3)OCO4)c(C)c12`, the figure is 0% (inactive).

A word on the inhibition: it is how much of the control response was suppressed. As usually defined, the viability is a read-out of living cells in per cent, often relative to untreated cells.
